Consider 12 compounds from PubChem BioAssay AID504679 (The Scripps Research Institute Molecular Screening Center, 2011).

Broadly, the IC50 is the concentration that inhibits the measured activity by half.

Calls of active or inactive are those of the source.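 The calls were made as follows: active = IC50 of 10 µM or lower; inactive = IC50 above 10 µM.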

In this assay the test system is E. coli V66 + T4 gene 2 phage, OD growth. Kind of assay: RecBCD inhibition via phage-restricted bacterial growth – absorbance, V66 E. coli, dose response, counter-screen for AddAB inhibitor project, late-stage follow-up (AID 504679). Summed up:
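Test system: E. coli V66 bacteria; Probe or stimulus: gene 2 nonsense-mutant T4 bacteriophage at MOI 0.02; Schedule: 18 h phage exposure at 37 °C before reading; Technique: absorbance at 600 nm as bacterial growth measure; Read-out basis: percent inhibition versus ciprofloxacin and DMSO wells; Control set: Ciprofloxacin-treated wells and DMSO-only wells.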
(A counterscreen serves to expose hits that act by an unwanted route or on another target.)
Regarding `NC(=O)c1ccsc1NC(=O)COC(=O)c1ccc([N+](=O)[O-])o1`, the IC50 was > 119 µM (inactive). For the compound `O=C(Nc1ncccn1)c1ccc([N+](=O)[O-])o1`, the IC50 was > 119 µM (inactive).

Turning to `O=C(OCC(=O)c1cccs1)c1ccc([N+](=O)[O-])o1`, the IC50 is > 119 µM (inactive). The result for `O=C(Nc1ccc(N2CCOCC2)cc1)c1ccc([N+](=O)[O-])o1` reads > 119 µM (inactive); that for `O=C(NCc1cccnc1)c1ccc([N+](=O)[O-])o1`, 93.8 µM (inactive). The result for `Cc1ccc2nc(/C(C#N)=C\c3ccc([N+](=O)[O-])o3)[nH]c2c1` reads > 119 µM (inactive); that for `Cc1cccnc1NC(=O)c1ccc([N+](=O)[O-])o1`, > 119 µM (inactive); that for `C=CCn1c(Sc2ncc([N+](=O)[O-])s2)n[nH]c1=O`, 46.5 µM (inactive). The result for `O=C(Nc1cccc(NC(=O)c2ccccc2Cl)c1)c1ccc([N+](=O)[O-])o1` reads > 119 µM (inactive); that for `CCn1cc(C(=O)O)c(=O)c2cnc(N3CCN(C(=S)Nc4ccccc4C(F)(F)F)CC3)nc21`, 103 µM (inactive); that for `CC(=O)Nc1ccc2nc(NC(=O)c3ccc([N+](=O)[O-])o3)sc2c1`, > 119 µM (inactive). `N#Cc1c(NC(=O)c2ccc([N+](=O)[O-])o2)sc2c1CCC2`: the IC50 was > 119 µM (inactive).
